Screening data from PubChem BioAssay.
TAAR1 antagonist: human TAAR1 antagonists, primary screen, Fluo-8 calcium fluorescence, CHO RD-HGA16 cells | Trace amine-associated receptor 1 (Homo sapiens), Q96RJ0 | antagonist | inhibition, % at 3 µM | hit rate 1.5% among 360,000 | AID 624466, 2012;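 active = inhibition above a per-plate cutoff, the mean inhibition of test compounds on that plate plus 3 SD, cut at about 49% in these data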;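 also: 0% = DMSO plus EC80 beta-PEA response and 100% = DMSO alone without agonist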
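Material: CHO RD-HGA16 cells bearing hTAAR1; compound dosing: one-point dosing, 3 µM nominal final; schedule: dye loading 75 min at 37 °C, then 30 min room temperature; measured by: calcium fluorescence with Fluo-8; control set: vehicle and agonist controls; replication: n of 1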
TAAR1 agonist: human TAAR1 agonists, primary screen, Fluo-8 calcium fluorescence, CHO RD-HGA16 cells. vehicle wells 0%, saturating PEA agonist 100%. activation, % at 3 µM. Trace amine-associated receptor 1 (Homo sapiens), Q96RJ0. hit rate 0.99% among 360,000;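 active = activation above the mean activation of all test compounds in the run plus 3 SD, cut at about 38% in these data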
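Benchmarks: low control DMSO, high control PEA (EC100); System: CHO RD-HGA16 cells carrying human TAAR1 plus Gα16; Detection: Fluo-8 fluorescence, 5 s baseline then 140 s kinetic read; Schedule: 17-24 h plating, Fluo-8 75 min 37 °C, 30 min RT; Read-out basis: % activation from peak over basal fluorescence ratio, DMSO-to-PEA scaled.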
M4 antag: human M4 muscarinic receptor antagonists, primary screen, CHO cells, Fluo-8 calcium fluorescence; Muscarinic acetylcholine receptor M4 (Homo sapiens), P08173; CHO-hM4 cells, ACh EC80; inhibition, % at 3 µM; hit rate 0.73% among 360,000;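 active = inhibition above its plate's cutoff, the mean inhibition of sample wells plus 3 SD, cut at about 27% in these data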;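 also: 0% = acetylcholine EC80 with DMSO and 100% = DMSO without agonist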
Target sequence (P08173 whole entry, looked up): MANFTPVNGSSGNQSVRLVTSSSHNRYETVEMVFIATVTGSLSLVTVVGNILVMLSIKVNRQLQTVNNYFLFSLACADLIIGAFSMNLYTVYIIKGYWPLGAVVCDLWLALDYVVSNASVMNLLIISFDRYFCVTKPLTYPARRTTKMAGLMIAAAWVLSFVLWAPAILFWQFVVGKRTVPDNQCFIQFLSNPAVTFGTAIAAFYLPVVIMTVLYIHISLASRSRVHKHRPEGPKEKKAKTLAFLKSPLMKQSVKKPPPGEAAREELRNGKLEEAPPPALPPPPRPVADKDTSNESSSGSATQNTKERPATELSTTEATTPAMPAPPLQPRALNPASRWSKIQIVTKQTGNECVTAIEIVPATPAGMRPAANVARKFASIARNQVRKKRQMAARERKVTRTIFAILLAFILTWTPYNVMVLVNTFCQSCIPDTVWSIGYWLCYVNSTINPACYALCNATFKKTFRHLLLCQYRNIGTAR
M4 PAM: human M4 muscarinic receptor positive allosteric modulators, primary screen, CHO-K1 cells, Fluo-8 calcium fluorescence. hit rate 0.4% among 360,000. Muscarinic acetylcholine receptor M4 (Homo sapiens), P08173. AID 624126, 2012. CHO-K1 hM4/Gqi5, ACh EC20; 0% = ACh EC20, 100% = maximal ACh. activation, % at 3 µM;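 active = activation above its plate's cutoff, the mean activation of sample wells plus 3 SD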
M4 ag: human M4 muscarinic receptor agonists, primary screen, CHO-K1 cells, Fluo-8 calcium fluorescence; CHO-K1 hM4/Gqi5; vehicle 0%, full acetylcholine response 100%; hit rate 0.14% among 360,000; Muscarinic acetylcholine receptor M4 (Homo sapiens), P08173; activation, % at 3 µM;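 active = activation above the run mean over all test wells plus 3 SD, cut at about 32% in these data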;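 also: peak over basal fluorescence ratio per well then scaled between controls; 0% = DMSO wells and 100% = acetylcholine at EC100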
Starred values were filed as active, the others as inactive; . = no result shown. Compounds with a hit are over-represented: about 3% of the library has one in this group of screens.

SMILES	TAAR1 antagonist	TAAR1 agonist	M4 antag	M4 PAM	M4 ag
COc1cccc(CNC(=O)CC2C(=O)NCCN2CCCc2ccccc2)c1 (configuration not stated)	-15	19	8	4	1
COc1cccc(/C=N/Nc2snc(SC)c2C#N)c1	18	42*	3	2	1
COCCCNC(=O)Cn1c(=O)n(CC(=O)NCCc2ccc(OC)c(OC)c2)c(=O)c2sccc21	-8	2	-5	32	1
Brc1cnc(N2CCCCC2)nc1N1CCOCC1	15	8	-4	6	3
CC(=O)Nc1cc(-c2ccc(N)nc2)cn2c(-c3cccc(C(F)(F)F)c3)cnc12	11	4	-1	1	4
COc1ccc(CNC(=O)c2ccc(N3CCC4(CC3)CC(c3ccc(Cl)cc3)=NO4)c(NC(=O)Cc3ccc(F)cc3)c2)cc1	-15	4	-9	6	2
COc1ccc(S(=O)(=O)N(C)CC(=O)NCCc2ccccc2)cc1OC	3	6	3	4	2
O=C1C=C(OCCF)CC(c2ccccc2C(F)(F)F)O1 (configuration not stated)	-11	1	7	2	2
Cc1ccc2c(c1)C(=O)N1[C@H]3c4cc(C)ccc4OC[C@@H]3[C@H](c3ccccc3)[C@]1(C)C(=O)N2	-4	14	29*	-15	1
Cc1cccc2cc(-c3ccccc3)c(-c3ccccc3)c[n+]12	-5	5	38*	-34	0
O=C(COC(=O)c1ccc(O)cc1)Nc1ccc(Cl)cc1	47	41*	.	.	.
O=C(Nc1c(-c2ccccc2)[nH][nH]c1=O)c1cnccn1	11	0	-4	12	1
Nc1ccn([C@@H]2O[C@H](C(=O)N[C@H](Cc3ccccc3)C(=O)N3CCSC3)[C@@H](O)[C@H]2O)c(=O)n1	0	0	.	.	.
CCOC(=O)C1(C)CCCN(C(=O)c2cccc3ccccc23)C1 (configuration not stated)	-25	3	-2	-4	0
COCC1CCCCN1C(=O)c1cc(COc2ccc3ncccc3c2)on1 (configuration not stated)	15	6	34*	-12	32*
CC(=O)Nc1cccc2ccc(O)cc12	-6	-1	-11	16*	0
CCCOc1ccc(-c2c(C(=O)N/N=C/c3ccc(OCC)cc3)nnn2-c2nonc2N)cc1	-25	16	0	-3	0
CC(C)(C)n1nnnc1C(c1ccccc1)N1CCN(CCN2CCOCC2)CC1 (configuration not stated)	12	2	6	-6	1
O=C(O)[C@H](Cc1ccccc1)N1Cc2ccccc2C1=O	-14	0	-6	1	0
C#CCNC(=O)C1=C[C@H](c2cn(C(C)=O)c3ccccc23)C[C@H](OCc2ccc(CO)cc2)O1	49*	44*	10	-10	25
Cc1ccc(-c2csc(NC(=O)/C=C/c3cccs3)n2)cc1C	29	0	6	-1	0
Cc1c(O)cc2c(c1O)C(=O)CC(c1ccccc1)O2 (configuration not stated)	8	0	94*	-17	60*
Oc1ccc(Nc2nc3ccccc3nc2Nc2ccc(O)cc2)cc1	.	.	27*	-12	4
N#Cc1c(-c2ccccc2)nc(-c2ccccc2)nc1N1CCOCC1	17	41*	7	-1	1
CC1(c2ccccc2)NC(=O)N(CC(=O)Nc2ccc3c(c2)OCO3)C1=O (configuration not stated)	-3	7	2	4	2
Nc1[nH]c(C(=O)c2ccc(Br)cc2)c(-c2ccncc2)c1C(=O)c1ccccc1	21	9	.	.	.
O=C(NCC1CCN(Cc2ccc(Cl)cc2)CC1)C1CCCN(c2ncnc3c2nc2n3CCCCC2)C1 (configuration not stated)	-14	1	84*	-23	10
O=C(CN(C1CC1)S(=O)(=O)c1ccc(S(=O)(=O)NC2CCCCC2)cc1)Nc1ccccc1	38	38*	7	-6	10
CN(C)CCCNC(=O)N1c2ccccc2Sc2ccccc21	-1	3	97*	-16	1
COc1cc(OC)cc(C(=O)Nc2nc(CC(=O)NCc3ccccc3OC)cs2)c1	56*	6	18	-15	15
